# Results as given in ChEMBL document CHEMBL3813647, “Discovery of an Orally Active and Liver-Targeted Prodrug of 5-Fluoro-2'-Deoxyuridine for the Treatment of Hepatocellular Carcinoma” (J Med Chem, 2016).
# What was measured:
# Liver [1] = assay: Drug uptake in Sprague-Dawley rat liver S9 fraction treated with (S)-Isopropyl 2-(((R)-(((2R,3S,5R)-5-(5-fluoro-2,4-dioxo 3,4-dihydropyrimidin-1(2H)-yl)-3-hydroxytetrahydrofuran-2-yl)methoxy)((2-methylbenzyl)oxy)phosphoryl)amino)propanoate at 20 ug/mL preincubated for 5 mins followed by NADPH addition measured at 20 mins by HPLC-MS/MS analysis; format: ADME, subcellular; details: s9, 20 min
# In short: (§1)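 Rat liver S9 (10 mg/mL) incubated with compound at 20 μg/mL. Parent, intermediate A and FdUMP followed over time by HPLC-MS/MS. Negative control run without NADPH.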
# [2] = Half life in rat plasma by HPLC analysis; format: ADME, cell-free
# In short: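 Rat plasma, 37 °C. Compound added from a 2.5 mM stock, sampled at 0–24 h, quenched with MeOH. Analyzed by HPLC-UV at 267 nm (C8 column, MeOH:H2O 68:32). Triplicate samples.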
# [3] = Cytotoxicity against human SMMC7721 cells assessed as reduction in cell viability after 72 hrs by MTT assay; format: functional, cell-based; details: SMMC-7721, 72 h
# In short: (§2)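 Cells in RPMI-1640 with 10% FBS, seeded at 4 × 10³ per well and attached for 24 h. Compound (DMSO ≤0.5% final) added for 72 h at 37 °C, 5% CO2. Viability read by MTT. IC50 set against 0.5% DMSO-treated cells taken as 100% viable. Mean of two independent experiments, each run in triplicate.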
# Liver [4] = assay: Drug metabolism in phenobarbital/beta-napthoflavone treated Sprague-Dawley rat liver S9 fraction assessed as prodrug activation at 50 uM preincubated for 5 mins followed by NADPH addition measured up to 60 mins by HPLC-MS/MS analysis; format: ADME, subcellular; details: s9, 1 h
# In short: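 S9 prepared from livers of Sprague-Dawley rats dosed i.g. with phenobarbital/β-naphthoflavone for 3 days. Incubation: 100 mM KH2PO4 pH 7.4, 5 mg/mL S9, compound at 50 μM, 5 min preincubation at 37 °C, then 2 mM NADPH. Samples at 0–60 min, MeOH extraction, FdUMP (m/z 325→129) measured by HPLC-MS/MS. Triplicate.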
# Liver [5] = assay: Drug uptake in Sprague-Dawley rat liver S9 fraction treated with (S)-Isopropyl 2-(((R)-(((2R,3S,5R)-5-(5-fluoro-2,4-dioxo-3,4-dihydropyrimidin-1(2H)-yl)-3-hydroxytetrahydrofuran-2-yl)methoxy)((2-methylbenzyl)oxy)phosphoryl)amino)propanoate at 20 ug/mL after 20 mins by HPLC-MS/MS analysis in absence of NADPH; format: ADME; details: s9, 20 min; in short: as §1
# Liver [6] = assay: AUC (infinity) in Sprague-Dawley rat liver assessed as FDUR formation at 49.87 mg/kg administered through oral gavage measured up to 24 hrs by HPLC-MS/MS analysis; format: ADME, organism-based; set-up: dose 49.87 mg/kg, route oral, time infinity; details: in vivo
# In short: (§3)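 Male Sprague-Dawley rats (220 ± 20 g), single gavage of 0.096 mmol/kg. FDUR was dosed in H2O; the prodrugs were dosed in 20% hydroxypropyl-β-cyclodextrin. n = 3 per time point, sampled at 0.25–24 h. Plasma (EDTA-K2, cardiac puncture) and freeze-clamped liver were homogenized in 20 mM EDTA-K2/70% MeOH. Analytes measured by HPLC-MS/MS in ESI negative mode.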
# [7] = Ratio of FdUMP AUC (infinity) in Sprague-Dawley rat liver to FDUR AUC (infinity) in Sprague-Dawley rat plasma at 49.87 mg/kg administered through oral gavage; format: ADME, organism-based; details: in vivo
# In short: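 Male Sprague-Dawley rats (220 20 g), single gavage of 0.096 mmol/kg prodrug in 20% hydroxypropyl-β-cyclodextrin. Blood by cardiac puncture under isoflurane and liver at 0.25–24 h, n = 3 per time point. Liver freeze-clamped and homogenized in 20 mM EDTA-K2/70% MeOH. FdUMP (liver) and FDUR (plasma) by HPLC-MS/MS, negative ESI. Index = AUC(inf) liver FdUMP / AUC(inf) plasma FDUR.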
# Liver [8] = assay: AUC (infinity) in Sprague-Dawley rat liver assessed as FdUMP formation at 49.87 mg/kg administered through oral gavage measured up to 24 hrs by HPLC-MS/MS analysis; format: ADME, organism-based; set-up: dose 49.87 mg/kg, time infinity, route oral; details: in vivo; in short: as §3
# Plasma [9] = assay: Cmax in Sprague-Dawley rat plasma assessed as FDUR formation at 49.87 mg/kg administered through oral gavage measured up to 24 hrs by HPLC-MS/MS analysis; format: ADME, organism-based; set-up: dose 49.87 mg/kg, route oral; details: in vivo; in short: as §3
# Plasma [10] = assay: Cmax in Sprague-Dawley rat plasma assessed as 5-FU formation at 49.87 mg/kg administered through oral gavage measured up to 24 hrs by HPLC-MS/MS analysis; format: ADME, organism-based; set-up: dose 49.87 mg/kg, route oral; details: in vivo; in short: as §3
# Plasma [11] = assay: AUC (infinity) in Sprague-Dawley rat plasma assessed as FDUR formation at 49.87 mg/kg administered through oral gavage measured up to 24 hrs by HPLC-MS/MS analysis; format: ADME, organism-based; set-up: dose 49.87 mg/kg, route oral, time infinity; details: in vivo; in short: as §3
# Liver [12] = assay: Cmax in Sprague-Dawley rat liver assessed as FdUMP formation at 49.87 mg/kg administered through oral gavage measured up to 24 hrs by HPLC-MS/MS analysis; format: ADME, organism-based; set-up: dose 49.87 mg/kg, route oral; details: in vivo; in short: as §3
# Liver [13] = assay: Cmax in Sprague-Dawley rat liver assessed as FDUR formation at 49.87 mg/kg administered through oral gavage measured up to 24 hrs by HPLC-MS/MS analysis; format: ADME, organism-based; set-up: dose 49.87 mg/kg, route oral; details: in vivo; in short: as §3
# [14] = Cytotoxicity against human LO2 cells assessed as reduction in cell viability after 72 hrs by MTT assay; format: cell-based; details: L02, 72 h; in short: as §2
# [15] = Half life in human plasma by HPLC-MS/MS analysis; format: ADME, cell-free
# In short: (§4)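 Compound at 1 μg/mL final in dog or human plasma, 37 °C. Sampled at 0–24 h and quenched with ice-cold MeOH containing internal standard. Parent measured by LC-MS/MS in ESI negative mode; t1/2 calculated from percent remaining versus 0 h.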
# [16] = Half life in dog plasma by HPLC-MS/MS analysis; format: ADME, cell-free, Canis lupus familiaris; in short: as §4
half-life [2],Drug metabolism (Liver [4]),Structure (SMILES),IC50 [3],other results
> 24 h,58.4 nmol/min/mg,Cc1ccccc1COP(=O)(NCc1ccccc1)OC[C@H]1O[C@@H](n2cc(F)c(=O)[nH]c2=O)C[C@@H]1O (some centres not stated),18.6 µM,AUC (Liver [6]): 838 ng·h/g; Ratio AUC [7]: < 3.8; AUC (Liver [8]): < 155 ng·h/g; Cmax (Plasma [9]): 40 ng/mL; Cmax (Plasma [10]): 14 ng/mL; AUC (Plasma [11]): 41 ng·h/mL; Cmax (Liver [12]): 55 ng/g; Cmax (Liver [13]): 50 ng/g
> 24 h,53.5 nmol/min/mg,Cc1ccc(COP(=O)(NCc2ccccc2)OC[C@H]2O[C@@H](n3cc(F)c(=O)[nH]c3=O)C[C@@H]2O)cc1 (some centres not stated),31.7 µM,–
> 24 h,34.7 nmol/min/mg,O=c1[nH]c(=O)n([C@H]2C[C@H](O)[C@@H](COP(=O)(NCc3ccccc3)OCc3ccccc3F)O2)cc1F (some centres not stated),155 µM,–
> 24 h,29.2 nmol/min/mg,O=c1[nH]c(=O)n([C@H]2C[C@H](O)[C@@H](COP(=O)(NCc3ccccc3)OCc3ccccc3Cl)O2)cc1F (some centres not stated),132 µM,–
> 24 h,22.6 nmol/min/mg,O=c1[nH]c(=O)n([C@H]2C[C@H](O)[C@@H](COP(=O)(NCc3ccccc3)OCc3cccc(Cl)c3)O2)cc1F (some centres not stated),206 µM,–
> 24 h,17.4 nmol/min/mg,O=c1[nH]c(=O)n([C@H]2C[C@H](O)[C@@H](COP(=O)(NCc3ccccc3)OCc3ccccc3)O2)cc1F (some centres not stated),365 µM,–

# More lines, now with the values behind:
Structure (SMILES),half-life [2],Drug metabolism (Liver [4]),IC50 [3],other results
Cc1ccccc1CO[P@](=O)(N[C@@H](C)C(=O)O)OC[C@H]1O[C@@H](n2cc(F)c(=O)[nH]c2=O)C[C@@H]1O,–,–,–,Drug uptake (Liver [1]): metabolite_detected
O=c1[nH]c(=O)n([C@H]2C[C@H](O)[C@@H](COP(=O)(NCc3ccccc3)OCc3ccc(F)cc3)O2)cc1F (some centres not stated),> 24 h,26.3 nmol/min/mg,150 µM,–
Cc1ccccc1C(=O)O [TOLUIC ACID],–,–,–,Drug metabolism (Liver [5]): metabolite_detected
O=c1[nH]c(=O)n([C@H]2C[C@H](O)[C@@H](COP(=O)(NCc3ccccc3)OCc3cccc(F)c3)O2)cc1F (some centres not stated),> 24 h,12.5 nmol/min/mg,241 µM,–
Cc1ccccc1COP(=O)(N[C@@H](C)C(=O)OC(C)C)OC[C@H]1O[C@@H](n2cc(F)c(=O)[nH]c2=O)C[C@@H]1O (some centres not stated),< 0.083 h,–,276 µM,IC50 [14]: 333 µM; half-life [15]: > 24 h; half-life [16]: > 24 h
COc1cccc(COP(=O)(NCc2ccccc2)OC[C@H]2O[C@@H](n3cc(F)c(=O)[nH]c3=O)C[C@@H]2O)c1 (some centres not stated),> 24 h,118.7 nmol/min/mg,386 µM,–
